# Results: ChEMBL document CHEMBL2034974, “Design, synthesis and structure-activity relationships of new triazole derivatives containing N-substituted phenoxypropylamino side chains” (2012)
# Experiments:
# Format in all cases: functional
# Cryptococcus neoformans = assay: Antifungal activity against Cryptococcus neoformans after 72 hrs by serial dilution method
# In short: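 Cryptococcus yeast, ATCC or clinical isolate, tested by NCCLS serial dilution in 96-well plates with RPMI 1640 plus 0.165 M MOPS. Compounds were dissolved in DMSO and serially diluted in medium. Incubation was at 35 °C with MIC80 read at 72 h, defined as the lowest concentration giving ≥80% growth inhibition relative to control.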
# Pichia kudriavzevii = assay: Antifungal activity against Candida krusei after 24 hrs by serial dilution method
# In short: (§1)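 NCCLS broth microdilution in 96-well plates, with ATCC or clinical isolate strains. Medium was RPMI 1640 buffered with 0.165 M MOPS, and compounds were dissolved in DMSO and serially diluted in medium. Yeasts were incubated at 35 °C and growth was read at 24 h. MIC80 was taken as the lowest concentration giving ≥80% growth inhibition versus the drug-free control.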
# Candida tropicalis = assay: Antifungal activity against Candida tropicalis after 24 hrs by serial dilution method; in short: as §1
# Candida albicans = assay: Antifungal activity against Candida albicans after 24 hrs by serial dilution method; in short: as §1
# Candida parapsilosis = assay: Antifungal activity against Candida parapsilosis after 24 hrs by serial dilution method; details: Lodderomyces parapsilosis; in short: as §1
# Trichophyton rubrum = assay: Antifungal activity against Trichophyton rubrum by serial dilution method
# In short: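 Dermatophyte, ATCC or clinical isolate, tested by NCCLS serial-dilution microtest in RPMI 1640 buffered with 0.165 M MOPS. Compounds were dissolved in DMSO and diluted serially in medium, and incubation was at 28 °C. The endpoint was MIC80, the lowest concentration reducing turbidity to ≥80% inhibition of control growth.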
Compound,MIC80 (Cryptococcus neoformans),MIC80 (Pichia kudriavzevii),MIC80 (Candida tropicalis),MIC80 (Candida albicans),MIC80 (Candida parapsilosis),MIC80 (Trichophyton rubrum)
CN(CCCOc1ccc(Br)cc1)CC(O)(Cn1cncn1)c1ccc(F)cc1F (centres undefined),1 µg/mL,2 µg/mL,2 µg/mL,0.5 µg/mL,1 µg/mL,2 µg/mL
CN(CCCOc1ccccc1)CC(O)(Cn1cncn1)c1ccc(F)cc1F (centres undefined),1 µg/mL,0.5 µg/mL,< 0.125 µg/mL,0.0125 µg/mL,0.125 µg/mL,1 µg/mL
CCOC(=O)CN(CCCOc1ccccc1)CC(O)(Cn1cncn1)c1ccc(F)cc1F (racemic),8 µg/mL,4 µg/mL,8 µg/mL,2 µg/mL,> 64 µg/mL,8 µg/mL
COC(=O)CN(CCCOc1ccccc1)CC(O)(Cn1cncn1)c1ccc(F)cc1F (racemic),16 µg/mL,4 µg/mL,8 µg/mL,2 µg/mL,> 64 µg/mL,2 µg/mL
OC(CN(CCCOc1ccccc1)Cc1ccc(F)cc1)(Cn1cncn1)c1ccc(F)cc1F (racemic),8 µg/mL,8 µg/mL,8 µg/mL,4 µg/mL,16 µg/mL,32 µg/mL
Cc1ccc(CN(CCCOc2ccccc2)CC(O)(Cn2cncn2)c2ccc(F)cc2F)cc1 (racemic),4 µg/mL,4 µg/mL,8 µg/mL,8 µg/mL,8 µg/mL,16 µg/mL
OC(CN(CCCOc1ccccc1)Cc1ccccc1)(Cn1cncn1)c1ccc(F)cc1F (racemic),16 µg/mL,8 µg/mL,8 µg/mL,2 µg/mL,64 µg/mL,16 µg/mL
CCCCN(CCCOc1ccccc1)CC(O)(Cn1cncn1)c1ccc(F)cc1F (racemic),4 µg/mL,1 µg/mL,8 µg/mL,2 µg/mL,16 µg/mL,8 µg/mL
CCCN(CCCOc1ccccc1)CC(O)(Cn1cncn1)c1ccc(F)cc1F (racemic),1 µg/mL,1 µg/mL,16 µg/mL,1 µg/mL,32 µg/mL,4 µg/mL
CCN(CCCOc1ccccc1)CC(O)(Cn1cncn1)c1ccc(F)cc1F (racemic),1 µg/mL,1 µg/mL,0.5 µg/mL,0.0313 µg/mL,2 µg/mL,1 µg/mL
OC(CNCCCOc1ccccc1)(Cn1cncn1)c1ccc(F)cc1F (racemic),1 µg/mL,< 0.125 µg/mL,< 0.125 µg/mL,0.0625 µg/mL,0.5 µg/mL,2 µg/mL
CC(C)CN(CCCOc1ccc(Br)cc1)CC(O)(Cn1cncn1)c1ccc(F)cc1F (racemic),16 µg/mL,4 µg/mL,8 µg/mL,4 µg/mL,8 µg/mL,8 µg/mL
C#CCN(CCCOc1ccc(Br)cc1)CC(O)(Cn1cncn1)c1ccc(F)cc1F (racemic),8 µg/mL,8 µg/mL,8 µg/mL,0.5 µg/mL,32 µg/mL,8 µg/mL
C=CCN(CCCOc1ccc(Br)cc1)CC(O)(Cn1cncn1)c1ccc(F)cc1F (racemic),4 µg/mL,2 µg/mL,1 µg/mL,2 µg/mL,16 µg/mL,8 µg/mL
CC(C)(C)OC(=O)CN(CCCOc1ccc(Br)cc1)CC(O)(Cn1cncn1)c1ccc(F)cc1F (racemic),64 µg/mL,4 µg/mL,16 µg/mL,4 µg/mL,64 µg/mL,64 µg/mL
CCOC(=O)CN(CCCOc1ccc(Br)cc1)CC(O)(Cn1cncn1)c1ccc(F)cc1F (racemic),32 µg/mL,32 µg/mL,16 µg/mL,4 µg/mL,16 µg/mL,16 µg/mL
COC(=O)CN(CCCOc1ccc(Br)cc1)CC(O)(Cn1cncn1)c1ccc(F)cc1F (racemic),8 µg/mL,4 µg/mL,4 µg/mL,2 µg/mL,64 µg/mL,8 µg/mL
OC(CN(CCCOc1ccc(Br)cc1)Cc1ccc(F)cc1)(Cn1cncn1)c1ccc(F)cc1F (racemic),32 µg/mL,8 µg/mL,8 µg/mL,4 µg/mL,2 µg/mL,16 µg/mL
Cc1ccc(CN(CCCOc2ccc(Br)cc2)CC(O)(Cn2cncn2)c2ccc(F)cc2F)cc1 (racemic),64 µg/mL,8 µg/mL,8 µg/mL,4 µg/mL,0.5 µg/mL,64 µg/mL
OC(CN(CCCOc1ccc(Br)cc1)Cc1ccccc1)(Cn1cncn1)c1ccc(F)cc1F (racemic),16 µg/mL,4 µg/mL,8 µg/mL,2 µg/mL,32 µg/mL,4 µg/mL
CCCCN(CCCOc1ccc(Br)cc1)CC(O)(Cn1cncn1)c1ccc(F)cc1F (racemic),4 µg/mL,4 µg/mL,4 µg/mL,2 µg/mL,4 µg/mL,16 µg/mL
CCCN(CCCOc1ccc(Br)cc1)CC(O)(Cn1cncn1)c1ccc(F)cc1F (racemic),4 µg/mL,4 µg/mL,2 µg/mL,2 µg/mL,> 64 µg/mL,8 µg/mL
CCN(CCCOc1ccc(Br)cc1)CC(O)(Cn1cncn1)c1ccc(F)cc1F (racemic),1 µg/mL,4 µg/mL,1 µg/mL,0.5 µg/mL,2 µg/mL,2 µg/mL
OC(CNCCCOc1ccc(Br)cc1)(Cn1cncn1)c1ccc(F)cc1F (racemic),1 µg/mL,< 0.125 µg/mL,< 0.125 µg/mL,0.0313 µg/mL,0.5 µg/mL,0.5 µg/mL
CC(C)(C)OC(=O)CN(CCCOc1ccccc1)CC(O)(Cn1cncn1)c1ccc(F)cc1F (racemic),> 64 µg/mL,8 µg/mL,8 µg/mL,4 µg/mL,> 64 µg/mL,64 µg/mL
C=CCN(CCCOc1ccccc1)CC(O)(Cn1cncn1)c1ccc(F)cc1F (racemic),2 µg/mL,1 µg/mL,1 µg/mL,0.25 µg/mL,64 µg/mL,1 µg/mL
C#CCN(CCCOc1ccccc1)CC(O)(Cn1cncn1)c1ccc(F)cc1F (racemic),4 µg/mL,1 µg/mL,4 µg/mL,0.25 µg/mL,8 µg/mL,4 µg/mL
OC(Cn1cncn1)(Cn1cncn1)c1ccc(F)cc1F [FLUCONAZOLE],2 µg/mL,4 µg/mL,1 µg/mL,0.5 µg/mL,1 µg/mL,1 µg/mL
CCC(C)n1ncn(-c2ccc(N3CCN(c4ccc(OCC5COC(Cn6cncn6)(c6ccc(Cl)cc6Cl)O5)cc4)CC3)cc2)c1=O (centres undefined) [ITRACONAZOLE],0.5 µg/mL,1 µg/mL,< 0.125 µg/mL,0.125 µg/mL,4 µg/mL,0.125 µg/mL
